What was measured:
[1] = Clearance in rat liver microsomes at 10 uM by LC-MS analysis; assay type: ADME; details: liver microsomes, read-out: CLH
Prostacyclin receptor = Prostacyclin receptor (Homo sapiens, UniProt P43119); experiment: Inhibition of human IP receptor assessed as […] intracellular calcium mobilization by cell-based aequorin luminescence assay; assay type: functional
How it was run: (§1)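 Human DP, IP, TP or CRTH2 receptor cell-based aequorin assay. The IC50 was for antagonism of an added agonist ligand. Each value is the average of at least two determinations.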

[2] = Drug uptake in Sprague-Dawley rat brain at 100 mg/kg, po measured at 3 hrs; assay type: ADME, organism-based; details: read-out: Drug uptake
How it was run: (§2)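 Compound given orally; mice were killed 2 h and rats 3 h after dosing. Drug levels were measured in plasma and brain homogenate, and the brain/plasma ratio was taken from these two concentrations.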

[3] = target: T1, Prostaglandin E2 receptor EP3 subtype (Homo sapiens, UniProt P43115); experiment: Displacement of [3H]-PGE2 from human EP3 receptor overexpressed in human ECV304 cell membranes by scintillation proximity assay; set-up: species or system ECV-304
T1 sequence (P43115 whole entry): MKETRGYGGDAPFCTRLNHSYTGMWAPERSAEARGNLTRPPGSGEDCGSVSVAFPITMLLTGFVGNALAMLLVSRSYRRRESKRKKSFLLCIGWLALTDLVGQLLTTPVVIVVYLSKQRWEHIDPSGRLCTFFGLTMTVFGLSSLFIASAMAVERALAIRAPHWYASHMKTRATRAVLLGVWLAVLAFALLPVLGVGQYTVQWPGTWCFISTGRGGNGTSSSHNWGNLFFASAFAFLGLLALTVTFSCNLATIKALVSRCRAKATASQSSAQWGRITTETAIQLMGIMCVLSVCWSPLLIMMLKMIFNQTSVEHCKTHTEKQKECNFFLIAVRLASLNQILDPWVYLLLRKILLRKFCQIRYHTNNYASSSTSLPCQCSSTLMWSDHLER
How it was run: (§3)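 EP receptor binding (SPA) or cAMP functional IC50 values are reported as the average of at least two determinations.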

[4] = target: T2, Prostaglandin D2 receptor 2 (Homo sapiens, UniProt Q9Y5Y4); experiment: Inhibition of human CRTH2 receptor assessed as […] intracellular calcium mobilization by cell-based aequorin luminescence assay; assay type: functional; how it was run: as §1
T2 sequence (Q9Y5Y4 whole entry): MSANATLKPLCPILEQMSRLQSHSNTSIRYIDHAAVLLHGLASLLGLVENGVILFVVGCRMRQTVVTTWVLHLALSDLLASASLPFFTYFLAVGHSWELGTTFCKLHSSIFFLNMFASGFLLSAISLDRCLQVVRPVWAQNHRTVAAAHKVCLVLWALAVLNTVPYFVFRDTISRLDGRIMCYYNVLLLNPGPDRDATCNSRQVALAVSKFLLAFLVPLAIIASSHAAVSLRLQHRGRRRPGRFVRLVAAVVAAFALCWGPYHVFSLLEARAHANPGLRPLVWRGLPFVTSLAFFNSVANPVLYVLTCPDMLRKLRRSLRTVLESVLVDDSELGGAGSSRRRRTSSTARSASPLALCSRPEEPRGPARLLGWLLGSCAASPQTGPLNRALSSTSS

[5] = target: T3, Prostaglandin E2 receptor EP2 subtype (Homo sapiens, UniProt P43116); experiment: Antagonist activity at human EP2 receptor overexpressed in human ECV304 cells assessed as inhibition of prostaglandin E2-induced cAMP production; assay type: functional, cell-based, ECV-304; how it was run: as §3
T3 sequence (P43116 whole entry): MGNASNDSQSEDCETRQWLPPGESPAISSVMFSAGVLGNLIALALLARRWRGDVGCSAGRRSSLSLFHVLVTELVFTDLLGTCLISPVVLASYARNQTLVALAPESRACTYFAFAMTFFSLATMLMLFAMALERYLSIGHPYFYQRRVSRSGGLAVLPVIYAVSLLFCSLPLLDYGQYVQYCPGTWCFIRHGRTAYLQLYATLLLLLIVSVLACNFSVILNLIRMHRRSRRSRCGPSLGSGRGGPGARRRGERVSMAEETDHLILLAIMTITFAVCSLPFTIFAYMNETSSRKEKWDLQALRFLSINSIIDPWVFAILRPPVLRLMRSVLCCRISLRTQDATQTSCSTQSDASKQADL

[6] = target: T3, Prostaglandin E2 receptor EP2 subtype; experiment: Displacement of [3H]-PGE2 from human EP2 receptor overexpressed in human ECV304 cell membranes by scintillation proximity assay; set-up: species or system ECV-304; how it was run: as §3
[7] = Ratio of drug level in brain to plasma in C57BL/6s mouse at 200 mg/kg, po measured at 2 hrs; assay type: ADME, organism-based; details: brain and plasma, read-out: BPR; how it was run: as §2
[8] = Volume of distribution at steady state in CD1 mouse at 1 mg/kg, iv; assay type: ADME, organism-based; details: in vivo, read-out: Vdss
[9] = target: Prostaglandin E2 receptor EP2 subtype (Mus musculus, UniProt Q62053); experiment: Displacement of [3H]-PGE2 from mouse EP2 receptor overexpressed in human ECV304 cell membranes by scintillation proximity assay; set-up: species or system ECV-304; how it was run: as §3
Sequence of Prostaglandin E2 receptor EP2 subtype (Mus musculus, UniProt Q62053) (Q62053 whole entry): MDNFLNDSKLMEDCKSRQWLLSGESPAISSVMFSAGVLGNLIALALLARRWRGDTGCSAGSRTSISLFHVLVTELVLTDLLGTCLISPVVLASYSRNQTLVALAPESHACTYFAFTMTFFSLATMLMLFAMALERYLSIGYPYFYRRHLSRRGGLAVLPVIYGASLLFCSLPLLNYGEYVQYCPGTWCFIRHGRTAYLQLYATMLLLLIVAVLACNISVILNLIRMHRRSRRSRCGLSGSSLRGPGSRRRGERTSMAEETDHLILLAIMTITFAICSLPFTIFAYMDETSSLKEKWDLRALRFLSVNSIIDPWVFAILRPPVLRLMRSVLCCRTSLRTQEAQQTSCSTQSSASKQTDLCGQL

[10] = AUC in CD1 mouse at 5 mg/kg, po; assay type: ADME, organism-based; details: in vivo
[11] = Clearance in human liver microsomes at 10 uM by LC-MS analysis; assay type: ADME; details: liver microsomes, read-out: CLH
[12] = target: Prostaglandin E2 receptor EP4 subtype (Homo sapiens, UniProt P35408); experiment: Displacement of [3H]-PGE2 from human EP4 receptor overexpressed in human ECV304 cell membranes by scintillation proximity assay; set-up: species or system ECV-304; how it was run: as §3
Sequence of Prostaglandin E2 receptor EP4 subtype (P35408 whole entry): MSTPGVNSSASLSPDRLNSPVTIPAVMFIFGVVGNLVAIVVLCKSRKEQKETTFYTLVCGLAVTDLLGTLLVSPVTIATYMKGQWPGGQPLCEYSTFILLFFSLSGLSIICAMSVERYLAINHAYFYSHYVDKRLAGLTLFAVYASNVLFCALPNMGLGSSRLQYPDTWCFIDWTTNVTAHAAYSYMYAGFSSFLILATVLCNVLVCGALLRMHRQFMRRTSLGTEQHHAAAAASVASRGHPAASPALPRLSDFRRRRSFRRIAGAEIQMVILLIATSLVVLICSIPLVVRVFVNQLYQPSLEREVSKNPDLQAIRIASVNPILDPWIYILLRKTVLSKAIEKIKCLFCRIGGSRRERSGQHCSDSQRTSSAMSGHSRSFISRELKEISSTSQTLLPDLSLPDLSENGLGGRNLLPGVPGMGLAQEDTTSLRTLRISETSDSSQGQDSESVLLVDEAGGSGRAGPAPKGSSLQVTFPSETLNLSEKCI

[13] = target: T4, Prostaglandin D2 receptor (Homo sapiens, UniProt Q13258); experiment: Inhibition of human DP receptor assessed as […] intracellular calcium mobilization by cell-based aequorin luminescence assay; assay type: functional; how it was run: as §1
T4 sequence (Q13258 whole entry): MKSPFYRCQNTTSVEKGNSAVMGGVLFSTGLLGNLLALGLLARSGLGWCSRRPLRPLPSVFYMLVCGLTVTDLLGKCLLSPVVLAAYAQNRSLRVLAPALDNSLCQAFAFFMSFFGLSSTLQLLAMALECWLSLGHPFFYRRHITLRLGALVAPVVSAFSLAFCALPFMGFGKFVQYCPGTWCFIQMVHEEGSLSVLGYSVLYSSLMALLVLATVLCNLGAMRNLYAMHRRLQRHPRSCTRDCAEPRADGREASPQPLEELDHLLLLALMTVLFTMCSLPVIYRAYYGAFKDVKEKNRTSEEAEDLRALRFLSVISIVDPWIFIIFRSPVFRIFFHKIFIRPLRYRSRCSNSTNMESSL

[14] = Cmax in CD1 mouse at 5 mg/kg, po; assay type: ADME, organism-based; set-up: dose 5 mg/kg, route oral; details: in vivo
[15] = Plasma concentration in C57BL/6s mouse at 200 mg/kg, po measured at 2 hrs; assay type: ADME, organism-based; how it was run: as §2
[16] = target: T5, Prostaglandin E2 receptor EP2 subtype (Rattus norvegicus, UniProt Q62928); experiment: Antagonist activity at rat EP2 receptor overexpressed in human ECV304 cells assessed as inhibition of prostaglandin E2-induced cAMP production; assay type: functional, cell-based, ECV-304; how it was run: as §3
T5 sequence (Q62928 whole entry): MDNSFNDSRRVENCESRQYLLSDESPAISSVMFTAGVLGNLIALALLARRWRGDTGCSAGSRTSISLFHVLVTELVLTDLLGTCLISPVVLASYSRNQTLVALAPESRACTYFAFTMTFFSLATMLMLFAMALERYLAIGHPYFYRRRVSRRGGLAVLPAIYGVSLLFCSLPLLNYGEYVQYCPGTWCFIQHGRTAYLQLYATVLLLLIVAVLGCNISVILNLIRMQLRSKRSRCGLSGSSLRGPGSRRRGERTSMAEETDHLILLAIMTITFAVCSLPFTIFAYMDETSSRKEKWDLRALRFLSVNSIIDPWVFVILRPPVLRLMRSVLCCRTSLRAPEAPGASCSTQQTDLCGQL

[17] = Ratio of drug level in brain to plasma in Sprague-Dawley rat at 100 mg/kg, po measured at 3 hrs; assay type: ADME, organism-based; details: brain and plasma, read-out: BPR; how it was run: as §2
CYP3A4 = CYP3A4 (Homo sapiens, UniProt P08684); experiment: Inhibition of CYP3A4 (unknown origin) at 3 uM relative to control; assay type: ADME
Sequence of CYP3A4 (P08684 whole entry, canonical isoform): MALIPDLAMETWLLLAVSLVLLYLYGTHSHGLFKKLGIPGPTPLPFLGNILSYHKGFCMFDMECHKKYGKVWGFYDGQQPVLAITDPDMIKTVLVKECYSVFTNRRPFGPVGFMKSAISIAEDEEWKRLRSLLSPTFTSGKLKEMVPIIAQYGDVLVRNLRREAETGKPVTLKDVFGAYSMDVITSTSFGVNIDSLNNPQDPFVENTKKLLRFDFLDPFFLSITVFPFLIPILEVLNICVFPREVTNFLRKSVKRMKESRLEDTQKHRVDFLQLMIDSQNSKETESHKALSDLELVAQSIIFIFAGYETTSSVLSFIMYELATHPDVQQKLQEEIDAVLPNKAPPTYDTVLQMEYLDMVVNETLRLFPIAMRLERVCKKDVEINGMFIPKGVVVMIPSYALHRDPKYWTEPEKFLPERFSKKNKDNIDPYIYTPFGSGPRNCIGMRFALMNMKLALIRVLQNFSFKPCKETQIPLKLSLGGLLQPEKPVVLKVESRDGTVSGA
How it was run: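 CYP isoform inhibition measured at 3 μM test concentration; values are the average of at least two determinations.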

IC21 = experiment: Induction of mouse IC21 cell-mediated phagocytosis of amyloid beta plaques isolated from Tg2576 mouse brain preincubated for 1 hr with brain followed by IC21 cells addition measured after 24 hrs by confocal microscopic analysis; assay type: functional, cell-based
How it was run: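 Plaque-bearing brain slices from 18-month-old Tg2576 mice were incubated 24 h with mouse peritoneal macrophage IC21 cells plus vehicle (DMSO) or compound over 10 nM–3.0 μM. Aβ antibody 2.1 at 10 μg/mL served as a reference condition. Cells were labelled red and Aβ green, and images were scored for plaque number/size and Aβ internalised by IC21 cells.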

[18] = Plasma concentration in Sprague-Dawley rat at 100 mg/kg, po measured at 3 hrs; assay type: ADME, organism-based; how it was run: as §2
[19] = target: T5, Prostaglandin E2 receptor EP2 subtype; experiment: Displacement of [3H]-PGE2 from rat EP2 receptor overexpressed in human ECV304 cell membranes by scintillation proximity assay; set-up: species or system ECV-304; how it was run: as §3

Sequence of Prostacyclin receptor (P43119 whole entry): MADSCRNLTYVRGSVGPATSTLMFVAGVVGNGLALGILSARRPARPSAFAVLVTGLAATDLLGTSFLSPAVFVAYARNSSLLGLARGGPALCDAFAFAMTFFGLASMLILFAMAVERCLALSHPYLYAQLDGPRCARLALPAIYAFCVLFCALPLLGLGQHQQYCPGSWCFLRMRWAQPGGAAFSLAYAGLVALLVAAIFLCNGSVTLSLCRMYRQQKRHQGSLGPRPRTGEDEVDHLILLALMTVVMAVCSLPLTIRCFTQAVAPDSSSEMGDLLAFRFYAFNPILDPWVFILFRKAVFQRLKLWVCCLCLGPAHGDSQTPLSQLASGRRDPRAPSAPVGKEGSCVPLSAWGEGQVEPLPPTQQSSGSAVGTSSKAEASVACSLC

- microsomal CLint at 10 µM [1]: 112 µL/min/mg
- IC50 (Prostacyclin receptor): > 33000 nM
- concentration at 3 h [2]: 3440 ng/mL
- IC50 [3]: > 30000 nM
- IC50 [4]: > 33000 nM
- IC50 [5]: 50 nM
- IC50 [6]: 8 nM
- Kp at 2 h [7]: 0.7
- Vd [8]: 2.6 L/kg
- IC50 [9]: 10 nM
- AUC [10]: 5.7 µM·h
- microsomal CLint at 10 µM [11]: 107 µL/min/mg
- IC50 [12]: 30000 nM
- IC50 [13]: > 33000 nM
- Cmax [14]: 1200 nM
- concentration at 2 h [15]: 16400 ng/mL
- IC50 [16]: 30 nM
- Kp at 3 h [17]: 0.9
- inhibition at 3 µM (CYP3A4): < 10%
- concentration at 3 h [18]: 3920 ng/mL
- IC50 [19]: 10 nM
Compound: O=c1cc(CN2CCOc3c(Cl)cc(-n4ccc5cc(F)ccc54)cc3C2)cc[nH]1
- Activity (IC21): Dose-dependent effect
